# Hits are enriched below; roughly 1.3% of the tested compounds scored in any of these assays.
# Mdm2 ligase inh: blocks human Mdm2 ubiquitin ligase activity | Q00987 | cell-based MDM2 ubiquitination luciferase reporter, 2 h; 0 = plate control, 100 = twice control, blank-subtracted | signal enhancement, % at 5 µM | 0.11% of 210,000 active | AID 1230;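 active means signal enhancement of 30% or more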;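 further: luminescence tracks abundance of the self-degrading MDM2-luciferase fusion protein; higher signal means inhibition of MDM2 E3 ligase activity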
#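 System: stable MDM2–luciferase fusion reporter cells / Input: 2000 cells seeded into each well / Schedule: 4 h settle plus 2 h compound, 37 °C / Compound: single-point 5 µM / Buffer or medium: cells held in DMEM / Benchmarks: control and blank well means / Evaluation: percent signal gain over controls, blank-subtracted / Measured by: luciferase luminescence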
# Hsp70 act: transcriptional activators of Hsp70 | HeLa Hsp70 promoter luciferase reporter, luminescence; scaled: vehicle 0, proteasome-inhibitor control 100% | activation, % at 10 µM | 0.04% of 200,000 active;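 active means activation above the mean across all tested compounds plus 3 SD, cutoff set per campaign, cut at about 5.5% in these data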;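 further: 100% = MG132 at 30 µM as the positive control and 0% = DMSO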
# Wee1 degr inh: human Wee1 degradation inhibition, primary screen | reporter increase, % at 5 µM | 1.2% of 220,000 active | HeLa Luc-Wee1K328M stability, luciferase luminescence; 100% = proteasome inhibitor MG132 effect;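 active means activation above the mean of all tested compounds plus 3 SD, set per screening run, cut at about 8.8% in these data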;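 further: cells exposed to compound for 20 h before luminescence read; 0% = DMSO alone and 100% = MG132 at 30 µM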
# Target sequence (P30291 whole entry K328M): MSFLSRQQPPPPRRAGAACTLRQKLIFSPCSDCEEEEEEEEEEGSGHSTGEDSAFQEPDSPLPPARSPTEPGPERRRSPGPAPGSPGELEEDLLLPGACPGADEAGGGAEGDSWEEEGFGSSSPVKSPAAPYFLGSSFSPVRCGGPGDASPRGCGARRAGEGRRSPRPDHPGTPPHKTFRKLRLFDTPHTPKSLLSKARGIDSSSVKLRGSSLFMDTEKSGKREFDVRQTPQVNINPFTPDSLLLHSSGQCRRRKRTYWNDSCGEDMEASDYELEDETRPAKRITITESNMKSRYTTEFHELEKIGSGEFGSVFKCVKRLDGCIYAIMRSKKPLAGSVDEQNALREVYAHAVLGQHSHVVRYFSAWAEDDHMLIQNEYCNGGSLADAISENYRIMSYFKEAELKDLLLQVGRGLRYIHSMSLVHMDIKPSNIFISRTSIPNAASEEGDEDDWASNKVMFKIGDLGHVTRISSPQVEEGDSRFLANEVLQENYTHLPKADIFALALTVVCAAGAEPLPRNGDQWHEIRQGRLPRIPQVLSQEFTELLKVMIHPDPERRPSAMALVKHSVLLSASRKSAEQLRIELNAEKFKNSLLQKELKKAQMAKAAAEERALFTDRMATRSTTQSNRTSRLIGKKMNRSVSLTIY
# Pf gamet viab: kills late stage P. falciparum gametocytes. P. falciparum stage V gametocytes, ATP luminescence, 24 h. inhibition, % at 10.9 µM. 0.065% of 150,000 active;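 active means inhibition above the mean plus 3 SD of compounds within the control limits, set per campaign, cut at about 38% in these data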;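 further: 0% = DMSO wells and 100% = medium only without gametocytes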
# * marks the source's active call; other numbers are inactive results; . = no result shown; ! = not active in a repeat.
SMILES,Mdm2 ligase inh,Hsp70 act,Wee1 degr inh,Pf gamet viab
CC(C)Cn1c(N)c(C(=O)COC(=O)[C@@H]2CCCN2C(=O)c2cccs2)c(=O)n(C)c1=O,-3,0,1,9
COC(=O)/C=C/c1ccc(OC(=O)c2ccncc2)cc1,4,0,4,-30
Cc1ccc(NS(=O)(=O)c2cc(C(=O)N3CCN(C)CC3)ccc2C)cc1C,-4,0,8.9*,-5
Cc1ccc(N/N=C(\Cc2nc3ccccc3[nH]2)c2ccccc2)cc1,.,0,16*,.
O=C(NC(=S)Nc1ccc(S(=O)(=O)N2CCCCC2)cc1)c1cccs1,1,0,0,16
CC(Sc1nnc(-c2cccs2)n1Cc1ccccc1)C(=O)NCc1ccc2c(c1)OCO2 (centres undefined),-20,0,10*,.
COc1ccccc1C1=Nn2c(COc3ccccc3)nnc2SC1,1,0,5,.
COc1ccc(C(=O)C(=O)c2ccc(OCCO)cc2)cc1,.,.,.,10
COc1ccc(CC(=O)N2CCN(c3ccccc3OC)CC2)cc1OC,.,.,.,-6
COc1ccc(-c2cn(-c3ccccc3)c3[n+]2CCS3)cc1,-24,-1,11*!,10
Cc1c(NC(=S)NC(=O)c2cccc(Br)c2)c(=O)n(-c2ccccc2)n1C,.,.,.,-14
Cc1ccc(C(=O)Nn2cnnc2)cc1Cl,.,.,.,-11
Cc1onc(-c2ccccc2)c1NC(=O)N(Cc1ccccc1)C(C)C,0,.,3,21
CCN(Cc1ccccc1)C(=O)CS(=O)(=O)c1ccccc1,6,0,2,13
O=C1N=C(N2CCOCC2)S/C1=C/c1cc2c(cc1[N+](=O)[O-])OCO2,-39,.,9.1*,10
Cc1cccc(Nc2cc(C)c3c(O)cccc3n2)c1C,.,0,-1,.
CC(C)CC(=O)NC(=S)Nc1ccc(N2CCCC2)c(Cl)c1,-10,.,10*,11
NC(=O)CSc1nnc(-c2cc(-c3cccs3)nc3ccccc23)o1,-17,0,-2,.
COc1ccc(C(=O)NCc2nnc(SCC(=O)Nc3nc4ccccc4s3)o2)cc1,-9,0,-2,-14
Cc1ccc(C(=O)OCCN(C)Cc2ccccc2)cc1,-6,0,9.2*,2
CC1(C)CC[C@]2(C(=O)O)CC[C@]3(C)C(=CC[C@@H]4[C@@]5(C)CC[C@H](O[C@@H]6O[C@H](C(=O)O)[C@@H](O)[C@H](O[C@@H]7OC[C@H](O)[C@H](O)[C@H]7O)[C@H]6O)C(C)(C)[C@@H]5CC[C@]43C)[C@@H]2C1,.,.,.,7
C/C(=N\NC(=O)c1cccnc1)c1ccc(OC2OCCOC2Oc2ccc(/C(C)=N/NC(=O)c3cccnc3)cc2)cc1 (centres undefined),-23,0,-1,10
COc1ccc2c(c1)c1ccc3c(c1n2C)C(=O)C=CC3=O,-32,.,8,.
COc1ccc(CC(=O)Nc2nc(-c3cccc([N+](=O)[O-])c3)cs2)cc1,-8,0,10*,.
COc1cc(NC(=O)c2cc(Cl)nnc2Cl)cc(OC)c1OC,-46,0,10*,6
SMILES,Mdm2 ligase inh,Hsp70 act,Wee1 degr inh,Pf gamet viab
O=C(COC(=O)CSc1ccc2ccccc2c1)NCc1ccc2c(c1)OCO2,20,0,-2,48*
Cc1onc(-c2c(F)cccc2Cl)c1C(O)c1ccc(F)cc1 (centres undefined),-3,.,-1,4
O=C(Nc1ccccc1O)c1csc2c1CCCC2,9,0,9.4*,17
Clc1cccc(Cl)c1CSc1nnc(CN2CCOCC2)n1-c1ccccc1,8,0,11*,.
C=CCn1c(SCC(=O)NC2CCS(=O)(=O)C2)nc2scc(C3CC3)c2c1=O (centres undefined),-15,0,9.7*,.
Cc1ccc(-n2nnnc2-c2cccs2)cc1[N+](=O)[O-],.,.,.,2
Cc1cccnc1NC(=S)NC(=O)c1cccs1,-9,1,13*,.
CN(C(=O)c1ccccc1OC1CCN(S(C)(=O)=O)CC1)C1CCOC1 (centres undefined),-11,0,1,0
CC1=C(C(=O)Nc2ccccn2)C(c2ccc(Cl)cc2)NC(=S)N1 (centres undefined),-7,0,9.9*,.
Cc1cccc(N/N=C/c2ccccc2O)c1,-4,0,4,5
O=c1c(C/C=C/c2ccccc2)c(O)ccn1Cc1cccc(Cl)c1,-5,0,11*,2
COc1ccc(OC)c(CNn2c(-c3ccccc3F)nc3ccccc3c2=O)c1,43*,-1,0,-23
O=C(NNc1cccc(Cl)c1)c1cccnc1Cl,7,0,9.4*,-16
COc1cccc(-c2nc3sc4c(c3c(=O)[nH]2)CCCCC4)c1,-24,0,5,0
CCOC(=O)c1c(C)n(CC(O)CN(C)C)c2cc(Br)c(OC)cc12 (centres undefined),-7,0,-1,.
COc1ccc(-c2nn(C)c(=O)[nH]2)cc1,3,.,11*,-21
CCc1nn2cc(C(=O)c3cc(Cl)ccc3O)cnc2c1-c1ccc(F)cc1,-5,0,1,4
N#CCc1cc2ccc3cccc4ccc(c1)c2c34,-6,.,22*,-5
COc1ccccc1N(CC(=O)N/N=C/c1ccc(C(=O)O)cc1)S(=O)(=O)c1ccc(C)cc1,-10,.,9.0*,17
Cc1nc(-c2cn[nH]c2-c2ccc(O)cc2O)cs1,-9,0,9.0*,4
COc1cc(/C=C/C(=O)NC(C)CCc2ccccc2)cc(OC)c1OC (centres undefined),-9,1,11*,.
COc1ccc(-n2c(N)c(C(=O)NCC3CCCO3)sc2=S)cc1 (centres undefined),8,-1,10*,.
COc1cc(OC)c(C2=NOC(C(=O)NCc3cccs3)C2)cc1Cl (centres undefined),-6,0,9.6*,21
CCOc1ccc(Nc2n[nH]c(=S)s2)cc1,-14,0,6,0
CCC1=[N+](CC(=O)c2ccc(Br)cc2)CCn2c(C)ccc21,-6,.,11*,-2
SMILES,Mdm2 ligase inh,Hsp70 act,Wee1 degr inh,Pf gamet viab
COc1ccc(NC(=O)c2ccc(-c3csc(C)n3)cc2)cc1,.,.,.,-11
C[C@H]1CC[C@@]2(O[C@H](CCO)C[C@@H](O)[C@@H]2O)O1,.,0,9.4*,.
Cc1cccc(-n2c(SCc3ccc([N+](=O)[O-])cc3)nnc2-c2c[nH]c3ccccc23)c1,-19,0,0,19
CCOC(=O)/C=C/C(=O)Nc1ccc(S(=O)(=O)N(C)c2ccccc2)cc1,-21,0,10*,5
O=C(CN1CCCCCC1)NCc1ccccc1,-8,0,-2,11
CC(NC(=O)CSC(=S)N(C)C)C12CC3CC(CC(C3)C1)C2 (centres undefined),-11,0,-1,.
Cc1cccnc1NC(=S)NC(=O)c1cncc(Br)c1,-6,0,-5,.
O=c1c(Cc2ccc(F)cc2)c(O)ccn1CC1CCCO1 (centres undefined),-24,0,-1,.
O=C(O)c1ccc2c(c1)C(=O)N(c1cccc(-c3nc4ccccc4s3)c1)C2=O,-13,0,11*,13
CC(C)C[C@H]1CNC(=O)C(=O)N1C[C@H](C)NC(=O)Cc1ccccc1,.,.,.,-1

# Source: PubChem (several laboratories)
